Assays:
[1] = target: T1, Inhibitor of nuclear factor kappa-B kinase subunit beta (Homo sapiens, UniProt O14920); experiment: Inhibition of human IKK-beta by substrate phosphorylation assay
T1 sequence (O14920 whole entry): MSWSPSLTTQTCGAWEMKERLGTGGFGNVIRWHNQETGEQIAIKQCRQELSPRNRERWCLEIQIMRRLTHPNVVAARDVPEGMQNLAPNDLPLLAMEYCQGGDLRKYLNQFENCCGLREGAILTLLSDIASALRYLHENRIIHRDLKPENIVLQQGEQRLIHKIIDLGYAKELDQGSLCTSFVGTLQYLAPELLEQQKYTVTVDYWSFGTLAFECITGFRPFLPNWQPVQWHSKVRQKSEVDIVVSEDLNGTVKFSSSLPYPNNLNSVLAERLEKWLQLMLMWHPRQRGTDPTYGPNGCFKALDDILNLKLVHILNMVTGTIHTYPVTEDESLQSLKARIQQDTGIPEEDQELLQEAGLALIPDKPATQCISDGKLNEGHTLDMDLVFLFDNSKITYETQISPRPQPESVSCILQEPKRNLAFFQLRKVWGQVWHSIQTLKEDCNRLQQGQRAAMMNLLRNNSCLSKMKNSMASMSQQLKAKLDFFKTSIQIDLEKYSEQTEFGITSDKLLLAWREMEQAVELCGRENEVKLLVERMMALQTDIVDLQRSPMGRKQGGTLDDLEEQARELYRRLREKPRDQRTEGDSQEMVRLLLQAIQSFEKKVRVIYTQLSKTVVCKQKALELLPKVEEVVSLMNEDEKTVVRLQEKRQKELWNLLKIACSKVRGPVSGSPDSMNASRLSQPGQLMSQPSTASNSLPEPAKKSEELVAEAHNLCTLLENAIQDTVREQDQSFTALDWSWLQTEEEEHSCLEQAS
In short: (§1)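 Human IKK-α or IKK-β was tested on a biotinylated 21-residue IκBα peptide captured on avidin-coated plates and blocked with 3% BSA. Enzyme in 25 mM Tris pH 7.4, 2 mM DTT and 0.01% Tween 20 was preincubated with compound (1% DMSO) for 10 min at 25 °C. An ATP/MgCl₂ solution started the reaction, which ran 60 min at 25 °C. Phospho-IκBα was detected with a mouse monoclonal antibody, then HRP anti-mouse IgG and TMB.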

[2] = target: T2, Inhibitor of nuclear factor kappa-B kinase subunit alpha (Homo sapiens, UniProt O15111); experiment: Inhibition of human IKK-alpha by substrate phosphorylation assay; in short: as §1
T2 sequence (O15111 whole entry): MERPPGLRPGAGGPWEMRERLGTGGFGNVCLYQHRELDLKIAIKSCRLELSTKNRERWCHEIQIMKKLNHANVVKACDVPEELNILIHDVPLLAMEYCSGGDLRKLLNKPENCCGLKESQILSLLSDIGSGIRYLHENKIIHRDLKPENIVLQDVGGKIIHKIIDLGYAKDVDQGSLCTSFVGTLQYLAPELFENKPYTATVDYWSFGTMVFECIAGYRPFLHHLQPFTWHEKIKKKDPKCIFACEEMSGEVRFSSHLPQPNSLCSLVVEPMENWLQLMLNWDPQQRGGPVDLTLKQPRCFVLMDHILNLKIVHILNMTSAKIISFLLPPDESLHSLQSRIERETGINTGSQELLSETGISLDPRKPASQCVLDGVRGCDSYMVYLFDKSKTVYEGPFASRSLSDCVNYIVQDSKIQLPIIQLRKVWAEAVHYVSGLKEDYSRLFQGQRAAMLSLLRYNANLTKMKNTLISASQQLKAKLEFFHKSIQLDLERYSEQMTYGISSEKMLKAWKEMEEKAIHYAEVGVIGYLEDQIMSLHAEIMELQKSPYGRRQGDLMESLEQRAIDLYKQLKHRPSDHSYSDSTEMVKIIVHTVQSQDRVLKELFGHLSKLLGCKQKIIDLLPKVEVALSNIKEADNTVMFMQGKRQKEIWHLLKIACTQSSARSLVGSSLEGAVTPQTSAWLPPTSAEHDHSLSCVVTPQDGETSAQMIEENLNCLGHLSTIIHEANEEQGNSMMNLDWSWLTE

THP-1 = experiment: Antiinflammatory activity in human THP1 cells assessed as inhibition of LPS-induced TNF-alpha production after 6 hrs by ELISA; details: THP-1, 6 h
Mus musculus = experiment: Antiinflammatory activity in po dosed DBA/2 mouse assessed as inhibition of LPS-stimulated plasma TNFalpha production pretreated 60 mins before LPS challenge measured after 90 mins by ELISA; assay type: functional, organism-based
In short: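 Female DBA/2 mice were given compound by oral gavage at 3 and 10 mg/kg. After 60 min, LPS in 0.2 mL saline was injected i.p. Plasma TNF-α was measured by ELISA 90 min after the LPS challenge.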

| IC50 [1] [µM] | IC50 [2] [µM] | IC50 (THP-1) [µM] | Structure (SMILES) | inhibition (Mus musculus) |
| --- | --- | --- | --- | --- |
| 2.5 | > 100 | 0.6 | NC(=O)Nc1sc2c(c1C(N)=O)CCc1nn(C3CCCN(Cc4ccc(Cl)cc4)C3)cc1-2 (stereo unspecified) |  |
| 0.5 | 41 | 4.4 | NC(=O)Nc1sc2c(c1C(N)=O)CCc1nn(C3CCCN(Cc4ccc(Cl)cc4F)C3)cc1-2 (stereo unspecified) |  |
| 0.2 |  | 12 | NC(=O)Nc1sc2c(c1C(N)=O)CCc1c-2cnn1Cc1ccc(F)cc1 |  |
| 2.3 |  | 9 | NC(=O)Nc1sc2c(c1C(N)=O)CCc1nn(Cc3ccncc3)cc1-2 |  |
| 1.7 | > 100 | 0.8 | NC(=O)Nc1sc2c(c1C(N)=O)CCc1nn(C3CCCN(Cc4ccc(F)cc4F)C3)cc1-2 (stereo unspecified) | Dose-dependent effect |
| 0.5 | 9 | 0.5 | NC(=O)Nc1sc2c(c1C(N)=O)CCc1nn(C3CCCN(Cc4ccc(N)cc4F)C3)cc1-2 (stereo unspecified) |  |
| 2.3 |  | 4.6 | CC(C)n1cc2c(n1)CCc1c-2sc(NC(N)=O)c1C(N)=O |  |
| 8.4 |  |  | CCCCCCn1cc2c(n1)CCc1c-2sc(NC(N)=O)c1C(N)=O |  |
| 8.8 |  |  | CN(C)CCn1cc2c(n1)CCc1c-2sc(NC(N)=O)c1C(N)=O |  |
| 4.8 |  | 1.2 | NC(=O)Nc1sc2c(c1C(N)=O)CCc1nn(C3CCN(Cc4ccccc4)CC3)cc1-2 |  |
| 4.5 |  | > 30 | NC(=O)Nc1sc2c(c1C(N)=O)CCc1nn(Cc3ccccn3)cc1-2 |  |
| 3 |  | 1.7 | NC(=O)Nc1sc2c(c1C(N)=O)CCc1nn(C3CCN(Cc4ccccc4)C3)cc1-2 (racemic) |  |
| 4.2 |  | 5.6 | NC(=O)Nc1sc2c(c1C(N)=O)CCc1nn(Cc3ccccc3)cc1-2 |  |
| > 10 |  |  | CC(=O)Nc1ccc(CN2CCCC(n3cc4c(n3)CCc3c-4sc(NC(N)=O)c3C(N)=O)C2)c(F)c1 (stereo unspecified) |  |
| > 10 |  |  | NC(=O)Nc1sc2c(c1C(N)=O)CCc1nn(C3CCCCN(Cc4ccccc4)C3)cc1-2 (racemic) |  |
| 2.2 |  | 42 | CCCn1ncc2c1CCc1c-2sc(NC(N)=O)c1C(N)=O |  |
| 7.1 |  | 2.5 | NC(=O)Nc1sc2c(c1C(N)=O)CCc1nn(C3CN(Cc4ccccc4)C3)cc1-2 |  |
| 2.9 |  | 5.2 | CCCn1cc2c(n1)CCc1c-2sc(NC(N)=O)c1C(N)=O |  |
| 0.9 |  | 0.7 | NC(=O)Nc1sc2c(c1C(N)=O)CCc1nn(C3CCCN(Cc4ccc(O)cc4F)C3)cc1-2 (stereo unspecified) |  |
| 2.7 |  | 4 | CCCCn1cc2c(n1)CCc1c-2sc(NC(N)=O)c1C(N)=O |  |
| 1.9 | > 100 | 3.8 | COc1ccc(CN2CCCC(n3cc4c(n3)CCc3c-4sc(NC(N)=O)c3C(N)=O)C2)c(F)c1 (stereo unspecified) |  |
| 4.8 |  | 24 | NC(=O)Nc1sc2c(c1C(N)=O)CCc1nn(Cc3cccnc3)cc1-2 |  |
| 11 |  |  | COCCn1cc2c(n1)CCc1c-2sc(NC(N)=O)c1C(N)=O |  |
| 3.1 |  | 0.3 | NC(=O)Nc1sc2c(c1C(N)=O)CCc1nn(C3CCCN(Cc4cc(F)c(F)cc4F)C3)cc1-2 (stereo unspecified) |  |
| 0.9 |  | 2.5 | NC(=O)Nc1sc2c(c1C(N)=O)CCc1nn(Cc3ccc(F)cc3)cc1-2 |  |
| 4.6 |  | 5.1 | CN(CCn1cc2c(n1)CCc1c-2sc(NC(N)=O)c1C(N)=O)Cc1ccccc1 |  |
| 2.2 | > 100 | 0.5 | NC(=O)Nc1sc2c(c1C(N)=O)CCc1nn(C3CCCN(Cc4ccccc4)C3)cc1-2 (racemic) |  |
